# Calls of active or inactive are those of the source. The rule behind the calls is not given here. Residues, ends and D or L forms follow the SMILES beside them. *: point of attachment. Cbz = O=C(OCc1ccccc1)*
# Legend:
# [1] = molecular target: Acidic phospholipase A2 2 (Naja naja) (UniProt P15445); test: Inhibition of Naja naja venom sPLA2 at 10 uM
# In short: (§1)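 Radiometric sPLA2 assay on [3H]oleate-labeled, autoclaved E. coli CECT 101 membranes. Enzyme in 100 mM Tris-HCl/1 mM CaCl2, pH 7.5, preincubated 5 min at 37 °C with compound (10 µM) or vehicle. Then 15 min with labeled membranes, stopped with ice-cold BSA (0.07% w/v final). Supernatant radioactivity counted after centrifugation; % inhibition, mean ± SEM, n = 6.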
# [2] = molecular target: Phospholipase A2, major isoenzyme (Sus scrofa) (UniProt P00592); test: Inhibition of pig sPLA2 at 10 uM
# Sequence of Phospholipase A2, major isoenzyme (Sus scrofa) (P00592 23-146 limits assumed): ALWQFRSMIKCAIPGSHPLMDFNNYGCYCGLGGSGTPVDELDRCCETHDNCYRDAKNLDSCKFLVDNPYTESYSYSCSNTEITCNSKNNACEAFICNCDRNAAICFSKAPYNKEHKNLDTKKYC
# In short: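 sPLA2 (human recombinant synovial group IIA; porcine pancreatic group IB) in 100 mM Tris-HCl/1 mM CaCl2, pH 7.5, preincubated 5 min at 37 °C with compound (10 µM) or vehicle. 15 min incubation with [3H]oleate-labelled autoclaved E. coli membranes as substrate. Stopped with ice-cold BSA (0.07% final), centrifuged, supernatant radioactivity counted. Mean ± SEM, n = 6.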
# [3] = molecular target: T1, Phospholipase A2 (Apis mellifera) (UniProt P00630); test: Inhibition of bee venom sPLA2 at 10 uM; in short: as §1
# T1 sequence (whole entry): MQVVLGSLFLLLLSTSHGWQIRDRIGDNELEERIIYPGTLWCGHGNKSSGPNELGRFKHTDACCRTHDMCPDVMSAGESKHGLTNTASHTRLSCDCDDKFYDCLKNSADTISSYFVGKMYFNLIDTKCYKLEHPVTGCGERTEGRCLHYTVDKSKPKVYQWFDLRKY
# RAW264.7 [4] = test: Inhibition of PGE2 production in LPS-stimulated mouse RAW264.7 cells at 1 uM after 18 hrs; assay type: functional
# In short: (§2)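 RAW 264.7 macrophages (1.5 × 10^6 cells/mL) co-incubated with E. coli 0111:B4 LPS (1 µg/mL) and compound or vehicle at 37 °C (induction phase). PGE2 in supernatants measured by radioimmunoassay; MTT reduction checked cytotoxicity. Mean ± SEM, n = 6; IC50 from at least four concentrations.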
# RAW264.7 [5] = test: Inhibition of PGE2 production in LPS-stimulated mouse RAW264.7 cells at 10 uM after 18 hrs; assay type: functional; in short: as §2
# RAW264.7 [6] = test: Inhibition of PGE2 production in LPS-stimulated mouse RAW264.7 cells at 1 uM after 2 hrs; assay type: functional
# In short: (§3)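 Post-induction phase: RAW264.7 cells that had already expressed COX-2 and mPGES-1 after LPS stimulation were given compound for 2 h in fresh medium supplemented with arachidonic acid. PGE2 in supernatants was quantified by radioimmunoassay. Mean ± SEM, n = 6.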
# RAW264.7 [7] = test: Inhibition of PGE2 production in LPS-stimulated mouse RAW264.7 cells at 10 uM after 2 hrs; assay type: functional; in short: as §3
# RAW264.7 [8] = test: Inhibition of mPGES1 expression in LPS-stimulated mouse RAW264.7 cells after 2 hrs by Western blot analysis; assay type: functional, cell-based
# THP-1 = test: Inhibition of COX2 expression in LPS-stimulated human THP1 cells at 1 uM by Western blot analysis; assay type: functional, cell-based
# In short: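 THP-1 human monocytic cells (1 × 10^6 cells/mL, RPMI with 10% FBS) incubated 18 h with LPS (1 µg/mL) plus compound. Lysates taken, total fraction (30 µg protein) run on SDS-15% PAGE, then blotted with polyclonal anti-COX-2 (1/200), peroxidase secondary and chemiluminescence detection.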
# Mus musculus [9] = species: Mus musculus; test: Decrease of mPGES1 expression in zymosan-stimulated Swiss mouse air pouch model after 24 hrs; assay type: functional, organism-based
# In short: (§4)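 Female Swiss mice (25-30 g) air pouch; six days after initial air injection, 1 mL of 1% (w/v) zymosan in saline injected into pouch, compound given intrapouch at the same time. Exudate collected after 24 h; cell pellets analysed by Western blot for COX-2, mPGES-1 and β-actin. Densitometry expressed as percentage of zymosan control band intensity.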
# RAW264.7 [10] = test: Inhibition of NF-kappaB DNA binding in LPS-stimulated mouse RAW264.7 cells; assay type: cell-based
# In short: (§5)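 EMSA: RAW 264.7 cells (1.5 × 10^6/well) preincubated 30 min with compound, then LPS (1 µg/mL) for 1 h. Nuclear extracts (6 µg) incubated on ice for 15 min with 32P-end-labelled consensus NF-κB oligonucleotide and poly(dI-dC), pH 8.0. Complexes resolved on native 6% PAGE and detected by autoradiography. Two independent experiments.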
# RAW264.7 [11] = test: Inhibition of PGE2 production in LPS-stimulated mouse RAW264.7 cells after 18 hrs; assay type: functional, cell-based; details: RAW264.7, 18 h; in short: as §2
# RAW264.7 [12] = test: Inhibition of COX2 expression in LPS-stimulated mouse RAW264.7 cells after 2 hrs by Western blot analysis; assay type: functional, cell-based
# Mus musculus [13] = species: Mus musculus; test: Inhibition of COX2 expression in zymosan-stimulated Swiss mouse air pouch model after 24 hrs; assay type: functional, organism-based; in short: as §4
# RAW264.7 [14] = test: Inhibition of NF-kappaB DNA binding in LPS-stimulated mouse RAW264.7 cells at 10 uM; assay type: cell-based; in short: as §5
# RAW264.7 [15] = test: Inhibition of NF-kappaB DNA binding in LPS-stimulated mouse RAW264.7 cells at 1 uM; assay type: cell-based; in short: as §5
# Sequence of Acidic phospholipase A2 2 (Naja naja) (P15445 whole entry): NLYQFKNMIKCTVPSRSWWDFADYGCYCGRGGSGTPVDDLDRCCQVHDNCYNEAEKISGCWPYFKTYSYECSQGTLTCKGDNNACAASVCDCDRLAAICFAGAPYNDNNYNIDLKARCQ
Structure (SMILES),inhibition [1] [%],inhibition [2] [%],inhibition [3] [%],also measured
CCCCc1ccc(C2=C(Br)C(=O)OC2O)cc1 (stereo not drawn),26,35.1,32.9,–
O=C1OC(O)C(c2ccc(-c3ccccc3)cc2)=C1Br (stereo not drawn),7.5,26,14.4,–
O=C1OC(O)C(c2cc3ccccc3s2)=C1Br (stereo not drawn),3.4,18.7,0,Activity (RAW264.7 [4]): 10.7 ng/mL; Activity (RAW264.7 [5]): 6.7 ng/mL; Activity (RAW264.7 [6]): 0.23 ng/mL; Activity (RAW264.7 [7]): 0.22 ng/mL; Activity (RAW264.7 [8]): Dose-dependent effect; Activity (THP-1): inactive; Activity (Mus musculus [9]): Active; Activity (RAW264.7 [10]): Dose-dependent effect; IC50 (RAW264.7 [11]): 1800 nM; Activity (RAW264.7 [12]): inactive
O=C1OC(O)C(c2ccc3ccccc3c2)=C1Br (stereo not drawn),9.2,27.7,14.7,–
O=C1OC(O)C(c2cccc3c2Sc2ccccc2S3)=C1Br (stereo not drawn),1.5,0,0,–
C[C@@H]1C[C@H]2[C@@H]3CCC4=CC(=O)C=C[C@]4(C)[C@@]3(F)[C@@H](O)C[C@]2(C)[C@@]1(O)C(=O)CO [DEXAMETHASONE],–,–,–,Activity (RAW264.7 [4]): 3.4 ng/mL; Activity (RAW264.7 [6]): 0.21 ng/mL; Activity (RAW264.7 [8]): Active; Activity (Mus musculus [9]): Active; Activity (Mus musculus [13]): Active; Activity (RAW264.7 [12]): Active
O=C1OC(O)C(c2csc3ccccc23)=C1Br (stereo not drawn),15.4,33.5,9.8,–
CC(C)C[C@@H](C=O)NC(=O)[C@H](CC(C)C)NC(=O)[C@H](CC(C)C)NC(=O)OCc1ccccc1 (Cbz-Leu-Leu-Leu-aldehyde),–,–,–,Activity (RAW264.7 [14]): Active
O=C1OC(O)C(c2cccc3ccccc23)=C1Br (stereo not drawn),8.6,13.7,0,–
O=C1OC(O)C(c2cccc3c2oc2ccccc23)=C1Br (stereo not drawn),0,38.6,20.4,–
CCc1c(CC(N)=O)c2cc(OCCCP(=O)(O)O)ccc2n1Cc1ccccc1,2.7,6.8,0,Activity (RAW264.7 [10]): inactive
CS(=O)(=O)Nc1ccc([N+](=O)[O-])cc1OC1CCCCC1 [NS-398],–,–,–,Activity (RAW264.7 [7]): 0.07 ng/mL
O=C1OC(O)C(c2ccc(Oc3ccccc3)cc2)=C1Br (stereo not drawn),1,7.8,2.1,–
O=C1OC(O)C(c2ccc3ccccc3c2)=C1c1ccc2ccccc2c1 (stereo not drawn),9.1,22.5,25.2,–
CC(=O)O[C@@H]1O[C@@H](C2=CC(=O)OC2O)C[C@@H]2[C@@H]1CC[C@H]1[C@@]2(C)CC[C@H]2C(C)(C)CCC[C@]12C (stereo partly drawn) [PETROSASPONGIOLIDE M],5.4,11.4,60.8,Activity (RAW264.7 [4]): 7.3 ng/mL; Activity (RAW264.7 [6]): 0.22 ng/mL; Activity (RAW264.7 [15]): Active

# From ChEMBL document CHEMBL1147139, “Synthesis and pharmacological evaluation of a selected library of new potential anti-inflammatory agents bearing the gamma-hydroxybutenolide scaffold: a new class of inhibitors of prostanoid production through the selective modulation of microsomal prostaglandin E synthase-1 expression” (J Med Chem, 2007)
